Data set [1] in a line: folding enthalpy; higher = less favourable; fluorescence melt of hairpins on a sequencing array, two-state fit. To be noted: sodium 0.088 M. A digest of the protocol: (§1)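 On a sequenced MiSeq flow cell, library hairpins with annealed Cy3 and quencher oligos were imaged for Cy3 fluorescence in 2.5 °C steps up to 60 °C, in 50 mM Na-HEPES pH 8.0, 25 mM NaCl. Normalisation used pre-quench Cy3 and control constructs. Bootstrapped two-state fits gave melting temperature and folding enthalpy, combined by inverse variance across four replicates and with fitted temperatures raised by 9.35 °C to match UV melts.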

Data set [2] can be described thus: melting temperature; fluorescence melt of hairpins on a sequencing array, two-state fit, raised by 9.35 °C to match UV melts. To be noted: sodium 0.088 M. A digest of the protocol:
as §1

AAATGGAAACATTT (((((....))))): the folding enthalpy in data set [1] was -9.49 kcal/mol. Further, the Tm in data set [2] was 27.2 °C.
The corresponding values for AAGAGGAAACTCTT (((((....))))) are -9.65 kcal/mol and 28 °C.
For AAGCTGAAAAGCTT (((((....))))) the same measures were -21.1 kcal/mol and 49.3 °C.
For AAGGAGAAATCCTT (((((....))))) the same measures were -8.61 kcal/mol and 27.3 °C.
For ACAGAGAAATCTGT (((((....))))), in data set [1], the folding enthalpy was -13.6 kcal/mol. In data set [2], the Tm amounted to 32.7 °C.
The corresponding values for ACATTGAAAAATGT (((((....))))) are -13.4 kcal/mol and 32.9 °C.
For ACCCGGAAACGGGT (((((....))))) the same measures were -19.5 kcal/mol and 58.1 °C.
The corresponding values for ACCTGGAAACAGGT (((((....))))) are -18.8 kcal/mol and 51.1 °C.
With ACGAAGAAATTCGT (((((....))))), the folding enthalpy in data set [1] is -18.1 kcal/mol. In addition, in data set [2], the Tm worked out at 38 °C.
The corresponding values for ACTATGAAAATAGT (((((....))))) are -11.8 kcal/mol and 32.2 °C.
For ACTCTGAAAAGAGT (((((....))))) the same measures were -17.4 kcal/mol and 43.4 °C.
In the case of ACTTGGAAACAAGT (((((....))))), the folding enthalpy in data set [1] was -17.8 kcal/mol. The Tm in data set [2] came out at 38.4 °C.
The corresponding values for AGAACCCGAAAGGCTTCT ((((.((....)).)))) are -17.7 kcal/mol and 33.6 °C.
The corresponding values for AGAATCAGAAATGGTTCT ((((.((....)).)))) are -26.5 kcal/mol and 30.6 °C.
The corresponding values for AGAATCCGAAAGGCTTCT ((((.((....)).)))) are -27.3 kcal/mol and 35.6 °C.
Regarding AGACCGAAAGGTCT (((((....))))), the folding enthalpy in data set [1] was -21.1 kcal/mol. For the same sequence, in data set [2], the Tm was determined as 68.6 °C.
For AGATGGAAACATCT (((((....))))) the same measures were -19 kcal/mol and 42.1 °C.
The corresponding values for AGCATGAAAATGCT (((((....))))) are -22.2 kcal/mol and 50 °C.
For AGCGAGAAATCGCT (((((....))))) the same measures were -20.7 kcal/mol and 53.7 °C.
As for AGCGGGAAACCGCT (((((....))))), the folding enthalpy in data set [1] is -19.1 kcal/mol. The Tm in data set [2] is 67.1 °C.
For AGGGGGAAACCCCT (((((....))))) the same measures were -17.5 kcal/mol and 53.5 °C.
Consider AGGGTGAAAACCCT (((((....))))), for which the folding enthalpy in data set [1] was -19.3 kcal/mol. Further, the Tm in data set [2] amounted to 53.9 °C.
The corresponding values for AGGTTGAAAAACCT (((((....))))) are -20.5 kcal/mol and 45.6 °C.
For ATAACGAAAGTTAT (((((....))))) the same measures were -15.2 kcal/mol and 46.3 °C.
The corresponding values for ATACCGAAAGGTAT (((((....))))) are -20.2 kcal/mol and 52.2 °C.
As for ATACGGAAACGTAT (((((....))))), the folding enthalpy in data set [1] was -21.8 kcal/mol. The Tm in data set [2] was 43.5 °C.
Turning to ATACTGAAAAGTAT (((((....))))), in data set [1], the folding enthalpy was -12.3 kcal/mol. In data set [2], the Tm was 30.6 °C.
For ATCGAGAAATCGAT (((((....))))) the same measures were -23.9 kcal/mol and 39.5 °C.
For ATGAGGAAACTCAT (((((....))))) the same measures were -17.6 kcal/mol and 39.6 °C.
For ATGATGAAAATCAT (((((....))))) the same measures were -15.2 kcal/mol and 39.5 °C.
ATGTTGAAAAACAT (((((....))))): the folding enthalpy in data set [1] is -13 kcal/mol. Also, the Tm in data set [2] was 37 °C.
For CAAAGGAAACTTTG (((((....))))) the same measures were -16.2 kcal/mol and 35 °C.
For CACATGAAAATGTG (((((....))))) the same measures were -27.3 kcal/mol and 47.9 °C.
For CACCAGAAATGGTG (((((....))))) the same measures were -23.4 kcal/mol and 50 °C.
Consider CACTCGAAAGAGTG (((((....))))), for which the folding enthalpy in data set [1] is -24.4 kcal/mol. Also, in data set [2], the Tm is 59.9 °C.
For CAGACGAAAGTCTG (((((....))))) the same measures were -24.4 kcal/mol and 61.9 °C.
For CATAGGAAACTATG (((((....))))) the same measures were -14.3 kcal/mol and 38.4 °C.
The corresponding values for CCAAAGAAATTTGG (((((....))))) are -8.79 kcal/mol and 30.9 °C.
On to CCAAGGAAACTTGG (((((....))))), for which the folding enthalpy in data set [1] is -20.3 kcal/mol. Besides, in data set [2], the Tm stood at 46 °C.
For the sequence CCAGTGAAAACTGG (((((....))))), the folding enthalpy in data set [1] is -19.8 kcal/mol. For the same sequence, the Tm in data set [2] was determined as 50.8 °C.
The corresponding values for CCATGGAAACATGG (((((....))))) are -23.2 kcal/mol and 49.6 °C.
For CCCTGGAAACAGGG (((((....))))) the same measures were -20 kcal/mol and 56.9 °C.
For CCTTGGAAACAAGG (((((....))))) the same measures were -15.7 kcal/mol and 47.2 °C.
CGAAAACGGAAACGTTCG (((..(((....)))))): the folding enthalpy in data set [1] was -19.8 kcal/mol. Besides, the Tm in data set [2] worked out at 37 °C.
For CGAAACCGGAAACGGTCG (((..(((....)))))) the same measures were -14.9 kcal/mol and 43.8 °C.
For CGAAACGGAAACGTATCG (((.(((....))).))) the same measures were -30.8 kcal/mol and 42.6 °C.
The corresponding values for CGAACCCGGAAACGGTCG (((..(((....)))))) are -13 kcal/mol and 36.7 °C.
Regarding CGAACGCGGAAACGCTCG (((..(((....)))))), the folding enthalpy in data set [1] was -17.2 kcal/mol. Moreover, the Tm in data set [2] is 40.5 °C.
For CGAACGGAAACGTAATCG ((((((....)))..))) the same measures were -8.82 kcal/mol and 24.5 °C.
For CGAAGACGGAAACGTTCG (((..(((....)))))) the same measures were -13.8 kcal/mol and 39 °C.
Turning to CGAATACGGAAACGTTCG (((..(((....)))))), the folding enthalpy in data set [1] is -24.9 kcal/mol. In addition, in data set [2], the Tm is 34 °C.
The corresponding values for CGACACGGAAACGTCTCG (((.(((....))).))) are -26.8 kcal/mol and 35.9 °C.
Consider CGACAGCGGAAACGCTCG (((..(((....)))))), for which the folding enthalpy in data set [1] is -12.9 kcal/mol. The Tm in data set [2] was 40.3 °C.
For CGACATCGGAAACGATCG (((..(((....)))))) the same measures were -12.7 kcal/mol and 34 °C.
CGACCACGGAAACGTTCG (((..(((....)))))): in data set [1], the folding enthalpy is -12.3 kcal/mol. In addition, the Tm in data set [2] was 30.5 °C.
Consider CGACCGCGGAAACGCTCG (((..(((....)))))), for which the folding enthalpy in data set [1] is -11.2 kcal/mol. Besides, in data set [2], the Tm came out at 34 °C.
The corresponding values for CGACCGGAAACGGTCTCG ((((((....)))..))) are -8.29 kcal/mol and 38 °C.
The corresponding values for CGACGCGGAAACGCCTCG (((.(((....))).))) are -23.9 kcal/mol and 41.5 °C.
The corresponding values for CGACTCGGAAACGATTCG (((.(((....))).))) are -41 kcal/mol and 42.5 °C.
Turning to CGACTGAAAAGTCG (((((....))))), the folding enthalpy in data set [1] is -26.5 kcal/mol. Moreover, the Tm in data set [2] stood at 58.5 °C.
With CGACTGCGGAAACGCTCG (((..(((....)))))), the folding enthalpy in data set [1] was -12.5 kcal/mol. Also, the Tm in data set [2] was found to be 32.7 °C.
The corresponding values for CGAGCGGAAACGCACTCG ((((((....)))..))) are -15.8 kcal/mol and 37.6 °C.
The corresponding values for CGAGCGGAAACGCGTTCG ((((((....)))..))) are -12.6 kcal/mol and 49.9 °C.
For the sequence CGAGTACGGAAACGTTCG (((..(((....)))))), the folding enthalpy in data set [1] is -20.4 kcal/mol. Also, the Tm in data set [2] was 36.6 °C.
The corresponding values for CGAGTCGGAAACGATTCG (((.(((....))).))) are -47.2 kcal/mol and 50.4 °C.
The corresponding values for CGAGTGAAAACTCG (((((....))))) are -24.6 kcal/mol and 54.6 °C.
Regarding CGATCCCGGAAACGGTCG (((..(((....)))))), the folding enthalpy in data set [1] was -19.9 kcal/mol. In addition, the Tm in data set [2] worked out at 30.7 °C.
The corresponding values for CGATCCGGAAACGGGTCG (((.(((....))).))) are -38.8 kcal/mol and 57.2 °C.
For CGATCGAAAGATCG (((((....))))) the same measures were -30.4 kcal/mol and 59.9 °C.
With CGATCGGAAACGAAGTCG ((((((....)))..))), the folding enthalpy in data set [1] is -11.7 kcal/mol. In data set [2], the Tm turned out to be 25.6 °C.
For CGATCGGAAACGACATCG ((((((....)))..))) the same measures were -24 kcal/mol and 32 °C.
In the case of CGATCGGAAACGACTCG ((((((....))).))), in data set [1], the folding enthalpy was -31 kcal/mol. The Tm in data set [2] amounted to 40.7 °C.
For CGATCGGAAACGAGCTCG ((((((....)))..))) the same measures were -11.5 kcal/mol and 29.8 °C.
CGATCGGAAACGATGTCG ((((((....)))..))): the folding enthalpy in data set [1] was -13.6 kcal/mol. In data set [2], the Tm worked out at 39.5 °C.
For CGATGCCGGAAACGGTCG (((..(((....)))))) the same measures were -10 kcal/mol and 32.7 °C.
For CGATTCGGAAACGAGTCG (((.(((....))).))) the same measures were -43.6 kcal/mol and 50.8 °C.

(Values after the array DNA melting data of Ke et al. (doi:10.1101/2024.01.08.574731).)
